T cruzi HTS = blocks T. cruzi growth inside host cells; intracellular Trypanosoma cruzi in host cells, plate reader; activity score (inhibition), % at 5.01 µM; 4.9% of 22,000 active; in the data active = activity score above about 55%;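 note: parasites and compound incubated about four days before reading; 0% = median of neutral control wells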
A1 apoptosis 2 = A1 inhibition read as caspase activation; MEF A1-2A-BIM cells, caspase-Glo luminescence, 3 h; percent of clofoctol response, DMSO zero; caspase activation, % (concentration not given with the values); 24,000 tested, under 10 active; in the data active = caspase activation above about 5.9%
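system = A1-2A-BIM-expressing MEF cells | quantity = 2500 MEF cells/well | dosing = 50 nL compound per well, pinned | schedule = overnight cell settling, then 3 h compound exposure, 37 °C | signal = luminescence from DEVD-luciferin Caspase-Glo reagent, 1:1 in 50 mM HEPES, 1 h RT | read-out = Caspase-3/7 activation, seen as rise in luminescence signal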
INS-1E rescue = INS-1E beta cell protection from cytokine death | INS-1E cytokine-induced death, ATP luminescence, 48 h; normalised: neutral wells 0, positive control 100 | protection from cytokine-induced ATP loss, % at 10 µM | 0.1% of 20,000 active | AID 488910;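 active = mean replicate protection from cytokine-induced ATP loss at least 50% and at least 75% of replicates each reaching 50%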
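Material: INS-1E rat cells; Quantity: 8000 cells/well; Buffer or medium: phenol-red-free RPMI with 5% fetal bovine serum; Probe or stimulus: cytokine cocktail of IFN-γ, TNF-α and IL-1β; Compound dosing: single test concentration per compound, delivered by pin transfer; Incubation: 48 h co-treatment, 10 min post-lysis read; Signal: CellTiter-Glo luminescence.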
Starred values were filed as active, the others as inactive. This is one part of a sample in which hits are shown more often than they occur.

C=CCNC(=O)[C@H]1[C@@H]2C(=O)O[C@@H](c3ccccc3)[C@@H](c3ccccc3)N2[C@@H](c2ccc(OCCO)cc2)[C@]12C(=O)N(C(=O)OCCOC)c1ccc(C#CC3=CCCCC3)cc12 was read as A1 apoptosis 2 -1.1.
`C[C@@H]1CN([C@H](C)CO)C(=O)Cc2cc(NC(=O)Nc3ccc(C(F)(F)F)cc3)ccc2O[C@H]1CN(C)CC1CC1` gave T cruzi HTS 7.8, A1 apoptosis 2 -0.3 and INS-1E rescue -11.1.
For C#CCOc1ccc(/C=N/NC(=O)c2ccccn2)cc1 the results were T cruzi HTS -30.4, A1 apoptosis 2 -10.5 and INS-1E rescue -15.7.
[N-]=[N+]=NCc1ccccc1C[C@@]1(C(N)=O)N=C(c2ccc(OCCCO)cc2)O[C@@H]1c1ccccc1 was read as A1 apoptosis 2 -0.8.
For Cc1ccc(S(=O)(=O)Nc2cccc3c2O[C@@H](CN(C)Cc2ccc(C(=O)Nc4ccccc4N)cc2)[C@@H](C)CN([C@H](C)CO)C3=O)cc1 the results were T cruzi HTS 57.2*, A1 apoptosis 2 -0.1 and INS-1E rescue 4.6.
For C[C@@H]1CN([C@@H](C)CO)C(=O)c2cc(NC(=O)Nc3ccccc3)ccc2O[C@@H](C)CCCCO[C@H]1CN(C)Cc1ccc(Cl)c(Cl)c1 the results were A1 apoptosis 2 0.1.
`O=C(NO)c1ccc(C(=O)N/N=C/c2ccc(-n3ccnc3)cc2)cc1` gave T cruzi HTS 0.2, A1 apoptosis 2 0.5 and INS-1E rescue 0.4.
For COC(=O)CCCCCCC(=O)N/N=C/c1ccc(O)c(F)c1 the results were T cruzi HTS -9.8 and INS-1E rescue -0.7.
Screening C[C@@H]1CN([C@H](C)CO)C(=O)c2cccc(NC(=O)CCCCCC(=O)Nc3ccccc3N)c2O[C@@H]1CN(C)Cc1ccc(Cl)c(Cl)c1 returned T cruzi HTS 60.8* and INS-1E rescue 3.4.
For O=C(CCCCC(=O)N/N=C/c1cc(Br)cs1)NO the results were T cruzi HTS 13.5, A1 apoptosis 2 -1.1 and INS-1E rescue 8.8.
COC(=O)CCCCCCC(=O)N/N=C/c1ccccc1[N+](=O)[O-] was read as T cruzi HTS -17.6, A1 apoptosis 2 -1.5 and INS-1E rescue 9.1.
Screening O=C(NO)c1ccc(C(=O)N/N=C/c2ccco2)cc1 returned T cruzi HTS 4.2, A1 apoptosis 2 -0.9 and INS-1E rescue -4.2.
Screening Cc1ccc(S(=O)(=O)Nc2ccc3c(c2)CC(=O)N([C@@H](C)CO)C[C@@H](C)[C@@H](CN(C)Cc2ccc(C(F)(F)F)cc2)O3)cc1 returned T cruzi HTS 63.9*, A1 apoptosis 2 -0.4 and INS-1E rescue -30.8.
Screening C[C@H](CO)N1C[C@H](C)[C@H](CN(C)Cc2ccc(C(F)(F)F)cc2)Oc2ccc(NC(=O)Nc3cccc4ccccc34)cc2CC1=O returned T cruzi HTS 79.3* and INS-1E rescue -38.5.
For C[C@H]1CN([C@@H](C)CO)C(=O)c2cccc(NC(=O)c3ccncc3)c2O[C@H]1CN(C)Cc1ccccc1 the results were T cruzi HTS 81.3* and INS-1E rescue 2.7.
C[C@H](CO)N1C[C@H](C)[C@H](CN(C)C(=O)Nc2ccc(F)cc2)Oc2ncc(-c3cccc(C(F)(F)F)c3)cc2C1=O was read as T cruzi HTS 50.8 and A1 apoptosis 2 -0.7.
Screening C[C@@H]1CN([C@H](C)CO)C(=O)c2cc(NC(=O)Nc3ccc4c(c3)OCO4)ccc2O[C@@H]1CN(C)Cc1ccc(Oc2ccccc2)cc1 returned T cruzi HTS 61.6* and INS-1E rescue -12.3.
C[C@@H]1CN([C@H](C)CO)C(=O)Cc2cc(NC(=O)Nc3ccccc3)ccc2O[C@H]1CN(C)Cc1ccc2c(c1)OCO2 was read as T cruzi HTS -9.1, A1 apoptosis 2 -0.8 and INS-1E rescue -5.7.
Screening O=C1C[C@@](C(=O)NCc2ccccc2)(c2ccc([N+](=O)[O-])cc2)[C@@H](c2ccc(CO)cc2I)N1CC12CC3CC(CC(C3)C1)C2 returned A1 apoptosis 2 -0.5.
Screening COc1ccc(NC(=O)Nc2cccc3c2O[C@@H](CN(C)Cc2ccc(C(=O)Nc4ccccc4N)cc2)[C@@H](C)CN([C@@H](C)CO)C3=O)cc1 returned T cruzi HTS 38.5, A1 apoptosis 2 -0.8 and INS-1E rescue -23.2.
For COC(=O)CCCCCCC(=O)N/N=C/c1ccc(OC)cc1O the results were T cruzi HTS -18.8, A1 apoptosis 2 -0.4 and INS-1E rescue 17.5.
Screening C[C@@H]1CN([C@@H](C)CO)C(=O)Cc2cc(NC(=O)Nc3ccc4c(c3)OCO4)ccc2O[C@@H]1CN(C)Cc1ccc(-c2ccccc2)cc1 returned T cruzi HTS 63.8*, A1 apoptosis 2 0.8 and INS-1E rescue -3.7.
`C[C@@H]1CN([C@H](C)CO)C(=O)c2cc(NC(=O)Nc3ccccc3)ccc2O[C@@H]1CN(C)Cc1ccc(C(F)(F)F)cc1` gave T cruzi HTS -5.3.
`O=C(O)CCCCCC(=O)N/N=C/c1cc(F)ccc1O` gave T cruzi HTS -11.6, A1 apoptosis 2 0.2 and INS-1E rescue 4.3.
For C[C@@H]1CN([C@H](C)CO)C(=O)c2cc(NS(=O)(=O)c3ccc(Cl)cc3)ccc2O[C@@H]1CN(C)Cc1ccc(Cl)c(Cl)c1 the results were T cruzi HTS 85.3* and INS-1E rescue -22.7.
`CC1=C(C/C=N/NC(=O)c2ccc(C(=O)NO)cc2)C(C)(C)CCC1` gave A1 apoptosis 2 1.1.
C[C@H](CO)N1C[C@H](C)[C@H](CN(C)Cc2ccc3c(c2)OCO3)Oc2ccc(NC(=O)Nc3ccc4c(c3)OCO4)cc2CC1=O was read as T cruzi HTS 12.8, A1 apoptosis 2 1.4 and INS-1E rescue -7.8.
For C[C@@H]1CN([C@@H](C)CO)C(=O)c2cccc(NC(=O)Nc3ccc4c(c3)OCO4)c2O[C@@H]1CN(C)C(=O)Nc1ccc(C(F)(F)F)cc1 the results were T cruzi HTS -27.9, A1 apoptosis 2 1.1 and INS-1E rescue 3.5.
For O=C(NO)c1cccc(C(=O)N/N=C/c2ccc(CO)o2)c1 the results were T cruzi HTS -26.0 and INS-1E rescue 5.2.
`C[C@@H]1CN([C@@H](C)CO)C(=O)Cc2cc(NS(=O)(=O)c3ccc(Cl)cc3)ccc2O[C@H]1CN(C)Cc1ccccc1` gave A1 apoptosis 2 0.2.
CCN(CC)c1ccc(/C=N/NC(=O)c2ccccn2)c(O)c1 was read as A1 apoptosis 2 -10.5.
`C[C@@H]1CN([C@H](C)CO)C(=O)c2cc(NS(=O)(=O)c3cccs3)ccc2O[C@@H]1CN(C)Cc1ccc(C(=O)Nc2ccccc2N)cc1` gave T cruzi HTS 63.5* and INS-1E rescue 29.5.
Screening C[C@@H]1CCCCO[C@@H](CN(C)Cc2ccc(Cl)c(Cl)c2)[C@@H](C)CN([C@H](C)CO)C(=O)c2cc(NC(=O)Nc3ccc(C(F)(F)F)cc3)ccc2O1 returned T cruzi HTS 75.8* and INS-1E rescue -18.5.
`C[C@@H]1CN([C@@H](C)CO)C(=O)CCCn2nncc2CO[C@H]1CN(C)S(=O)(=O)c1ccc(-c2ccccc2)cc1` gave T cruzi HTS 10.6, A1 apoptosis 2 1.8 and INS-1E rescue -4.1.
Cc1ccsc1/C=N\NC(=O)CCCCC(=O)NO was read as T cruzi HTS 9.2 and INS-1E rescue 59.0*.
Screening C[C@H]1CN([C@@H](C)CO)C(=O)c2cc(NC(=O)Nc3ccccc3)ccc2O[C@H]1CN(C)Cc1ccc2c(c1)OCO2 returned T cruzi HTS 51.6*.
Screening C[C@H]1CN([C@@H](C)CO)C(=O)Cc2cc(NC(=O)Nc3ccc4c(c3)OCO4)ccc2O[C@H]1CN(C)Cc1ccc(C(F)(F)F)cc1 returned T cruzi HTS 67.7* and INS-1E rescue -32.1.
C[C@H](CO)N1C[C@H](C)[C@@H](CN(C)Cc2ccc(Oc3ccccc3)cc2)Oc2ccc(NC(=O)Nc3ccc(C(F)(F)F)cc3)cc2C1=O was read as T cruzi HTS -4.4, A1 apoptosis 2 0.2 and INS-1E rescue -22.3.
For O=C(N/N=C/c1ccccc1Cl)c1ccccn1 the results were T cruzi HTS -11.6, A1 apoptosis 2 -9.6 and INS-1E rescue -1.8.

Screens from PubChem BioAssay.
